Source: ChEMBL document CHEMBL1157150, “Synthesis, structure and antibacterial activity of novel 1-(5-substituted-3-substituted-4,5-dihydropyrazol-1-yl)ethanone oxime ester derivatives” (Bioorg Med Chem, 2008)
≈ marks a conversion by molar mass, not a printed value. Calls of active or inactive are those of the source. The calls are words filed in the database; no cut-off is given here.

test system: Bacillus subtilis; assay: microbe, parasite or virus in culture; format: functional; settings: ATCC 6633

Compound	MIC [µg/mL]
CCC(=O)O/N=C(/C)N1N=C(c2ccc(Cl)cc2Cl)CC1c1ccc(C(F)(F)F)cc1 (stereo not given)	50 (≈ 106 µM)
COC1CC(c2ccccc2)=NN1/C(C)=N\OC(=O)c1ccc(F)cc1 (stereo not given)	3.12 (≈ 8.79 µM)
C=CC(=O)O/N=C(/C)N1N=C(C)CC1c1ccc(OCc2ccc(F)cc2)cc1 (stereo not given)	12.5 (≈ 31.6 µM)
C/C(=N/OC(=O)c1ccc(Cl)cc1)N1N=C(c2ccc(Cl)cc2Cl)CC1c1ccccc1F (stereo not given)	12.5 (≈ 24.8 µM)
CCC(=O)O/N=C(/C)N1N=C(c2ccc(Cl)cc2Cl)CC1c1ccccc1F (stereo not given)	50 (≈ 118 µM)
CC1=NN(/C(C)=N\OC(=O)c2ccc(F)cc2)C(c2ccccc2OCc2ccc(F)cc2)C1 (stereo not given)	> 50
C=CC(=O)O/N=C(/C)N1N=C(c2ccc(Cl)cc2Cl)CC1c1ccc(C(F)(F)F)cc1 (stereo not given)	3.12 (≈ 6.65 µM)
C/C(=N/OC(=O)/C=C/c1ccccc1)N1N=C(c2ccc(Cl)cc2Cl)CC1c1ccccc1F (stereo not given)	6.25 (≈ 12.6 µM)
CC1=NN(/C(C)=N\OC(=O)c2ccc(F)cc2)C(c2ccc(OCc3ccc(F)cc3)cc2)C1 (stereo not given)	50 (≈ 108 µM)
CCC(=O)O/N=C(/C)N1N=C(c2ccccc2)CC1OC (stereo not given)	12.5 (≈ 43.2 µM)
CC1=NN(/C(C)=N\OC(=O)c2ccc(C(F)(F)F)cc2)C(c2ccccc2OCc2ccc(F)cc2)C1 (stereo not given)	50 (≈ 97.4 µM)
NC[C@H]1O[C@H](O[C@H]2[C@H](O)[C@@H](O[C@H]3O[C@H](CO)[C@@H](O)[C@H](N)[C@H]3O)[C@H](N)C[C@@H]2N)[C@H](O)[C@@H](O)[C@@H]1O [KANAMYCIN]	0.39 (≈ 0.805 µM)
COC1CC(c2ccccc2)=NN1/C(C)=N\OC(=O)c1ccccc1[N+](=O)[O-] (stereo not given)	6.25 (≈ 16.3 µM)
C/C(=N/OC(=O)c1ccc(F)cc1)N1N=C(c2ccc(Cl)cc2Cl)CC1c1ccc(C(F)(F)F)cc1 (stereo not given)	25 (≈ 46.4 µM)
COC1CC(c2ccccc2)=NN1/C(C)=N\OC(=O)c1ccccc1C (stereo not given)	12.5 (≈ 35.6 µM)
CC1=NN(/C(C)=N\OC(=O)c2ccccc2Cl)C(c2ccc(OCc3ccc(F)cc3)cc2)C1 (stereo not given)	50 (≈ 104 µM)
CCCC(=O)O/N=C(/C)N1N=C(C)CC1c1ccccc1OCc1ccc(F)cc1 (stereo not given)	50 (≈ 122 µM)

test system: Pseudomonas aeruginosa; assay: Antibacterial activity against Pseudomonas aeruginosa ATCC 13525; format: functional, organism-based; settings: not given
How it was run: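 Broth microdilution in MH medium with an inoculum of about 10⁵ cfu/mL. Compounds were serially diluted from a DMSO stock and incubated 24 h at 37 °C. MIC was read visually, then confirmed colorimetrically: MTT (2 mg/mL in PBS, pH 7.4) was added for 4–5 h at room temperature, the dye was extracted with isopropanol/5% 1 mol/L HCl for 12 h, and OD was read at 550 nm.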

Compound	Activity
CCC(=O)O/N=C(/C)N1N=C(c2ccc(Cl)cc2Cl)CC1c1ccc(C(F)(F)F)cc1 (stereo not given)	Active
C=CC(=O)O/N=C(/C)N1N=C(C)CC1c1ccc(OCc2ccc(F)cc2)cc1 (stereo not given)	Active
C/C(=N/OC(=O)c1ccc(Cl)cc1)N1N=C(c2ccc(Cl)cc2Cl)CC1c1ccccc1F (stereo not given)	Active
CCC(=O)O/N=C(/C)N1N=C(c2ccc(Cl)cc2Cl)CC1c1ccccc1F (stereo not given)	Active
CC1=NN(/C(C)=N\OC(=O)c2ccc(F)cc2)C(c2ccccc2OCc2ccc(F)cc2)C1 (stereo not given)	Active
C=CC(=O)O/N=C(/C)N1N=C(c2ccc(Cl)cc2Cl)CC1c1ccc(C(F)(F)F)cc1 (stereo not given)	Active
C/C(=N/OC(=O)/C=C/c1ccccc1)N1N=C(c2ccc(Cl)cc2Cl)CC1c1ccccc1F (stereo not given)	Active
CC1=NN(/C(C)=N\OC(=O)c2ccc(F)cc2)C(c2ccc(OCc3ccc(F)cc3)cc2)C1 (stereo not given)	Active
CC1=NN(/C(C)=N\OC(=O)c2ccc(C(F)(F)F)cc2)C(c2ccccc2OCc2ccc(F)cc2)C1 (stereo not given)	Active
C/C(=N/OC(=O)c1ccc(F)cc1)N1N=C(c2ccc(Cl)cc2Cl)CC1c1ccc(C(F)(F)F)cc1 (stereo not given)	Active
CC1=NN(/C(C)=N\OC(=O)c2ccccc2Cl)C(c2ccc(OCc3ccc(F)cc3)cc2)C1 (stereo not given)	Active
CCCC(=O)O/N=C(/C)N1N=C(C)CC1c1ccccc1OCc1ccc(F)cc1 (stereo not given)	Active

test system: Escherichia coli; assay: Antibacterial activity against Escherichia coli ATCC 35218; format: functional; settings: not given

Compound	MIC [µg/mL]
CCC(=O)O/N=C(/C)N1N=C(c2ccc(Cl)cc2Cl)CC1c1ccc(C(F)(F)F)cc1 (stereo not given)	50 (≈ 106 µM)
COC1CC(c2ccccc2)=NN1/C(C)=N\OC(=O)c1ccc(F)cc1 (stereo not given)	6.25 (≈ 17.6 µM)
C=CC(=O)O/N=C(/C)N1N=C(C)CC1c1ccc(OCc2ccc(F)cc2)cc1 (stereo not given)	25 (≈ 63.2 µM)
C/C(=N/OC(=O)c1ccc(Cl)cc1)N1N=C(c2ccc(Cl)cc2Cl)CC1c1ccccc1F (stereo not given)	50 (≈ 99.1 µM)
CCC(=O)O/N=C(/C)N1N=C(c2ccc(Cl)cc2Cl)CC1c1ccccc1F (stereo not given)	50 (≈ 118 µM)
CC1=NN(/C(C)=N\OC(=O)c2ccc(F)cc2)C(c2ccccc2OCc2ccc(F)cc2)C1 (stereo not given)	> 50
C=CC(=O)O/N=C(/C)N1N=C(c2ccc(Cl)cc2Cl)CC1c1ccc(C(F)(F)F)cc1 (stereo not given)	6.25 (≈ 13.3 µM)
C/C(=N/OC(=O)/C=C/c1ccccc1)N1N=C(c2ccc(Cl)cc2Cl)CC1c1ccccc1F (stereo not given)	6.25 (≈ 12.6 µM)
CC1=NN(/C(C)=N\OC(=O)c2ccc(F)cc2)C(c2ccc(OCc3ccc(F)cc3)cc2)C1 (stereo not given)	50 (≈ 108 µM)
CCC(=O)O/N=C(/C)N1N=C(c2ccccc2)CC1OC (stereo not given)	12.5 (≈ 43.2 µM)
CC1=NN(/C(C)=N\OC(=O)c2ccc(C(F)(F)F)cc2)C(c2ccccc2OCc2ccc(F)cc2)C1 (stereo not given)	50 (≈ 97.4 µM)
NC[C@H]1O[C@H](O[C@H]2[C@H](O)[C@@H](O[C@H]3O[C@H](CO)[C@@H](O)[C@H](N)[C@H]3O)[C@H](N)C[C@@H]2N)[C@H](O)[C@@H](O)[C@@H]1O [KANAMYCIN]	1.56 (≈ 3.22 µM)
COC1CC(c2ccccc2)=NN1/C(C)=N\OC(=O)c1ccccc1[N+](=O)[O-] (stereo not given)	6.25 (≈ 16.3 µM)
C/C(=N/OC(=O)c1ccc(F)cc1)N1N=C(c2ccc(Cl)cc2Cl)CC1c1ccc(C(F)(F)F)cc1 (stereo not given)	25 (≈ 46.4 µM)
COC1CC(c2ccccc2)=NN1/C(C)=N\OC(=O)c1ccccc1C (stereo not given)	12.5 (≈ 35.6 µM)
CC1=NN(/C(C)=N\OC(=O)c2ccccc2Cl)C(c2ccc(OCc3ccc(F)cc3)cc2)C1 (stereo not given)	50 (≈ 104 µM)
CCCC(=O)O/N=C(/C)N1N=C(C)CC1c1ccccc1OCc1ccc(F)cc1 (stereo not given)	50 (≈ 122 µM)

test system: Pseudomonas fluorescens; assay: Antibacterial activity against Pseudomonas fluorescens ATCC 13525; format: functional; settings: not given

Compound	MIC [µg/mL]
CCC(=O)O/N=C(/C)N1N=C(c2ccc(Cl)cc2Cl)CC1c1ccc(C(F)(F)F)cc1 (stereo not given)	50 (≈ 106 µM)
COC1CC(c2ccccc2)=NN1/C(C)=N\OC(=O)c1ccc(F)cc1 (stereo not given)	12.5 (≈ 35.2 µM)
C=CC(=O)O/N=C(/C)N1N=C(C)CC1c1ccc(OCc2ccc(F)cc2)cc1 (stereo not given)	50 (≈ 126 µM)
C/C(=N/OC(=O)c1ccc(Cl)cc1)N1N=C(c2ccc(Cl)cc2Cl)CC1c1ccccc1F (stereo not given)	50 (≈ 99.1 µM)
CCC(=O)O/N=C(/C)N1N=C(c2ccc(Cl)cc2Cl)CC1c1ccccc1F (stereo not given)	50 (≈ 118 µM)
CC1=NN(/C(C)=N\OC(=O)c2ccc(F)cc2)C(c2ccccc2OCc2ccc(F)cc2)C1 (stereo not given)	> 50
C=CC(=O)O/N=C(/C)N1N=C(c2ccc(Cl)cc2Cl)CC1c1ccc(C(F)(F)F)cc1 (stereo not given)	12.5 (≈ 26.6 µM)
C/C(=N/OC(=O)/C=C/c1ccccc1)N1N=C(c2ccc(Cl)cc2Cl)CC1c1ccccc1F (stereo not given)	3.12 (≈ 6.3 µM)
CC1=NN(/C(C)=N\OC(=O)c2ccc(F)cc2)C(c2ccc(OCc3ccc(F)cc3)cc2)C1 (stereo not given)	50 (≈ 108 µM)
CCC(=O)O/N=C(/C)N1N=C(c2ccccc2)CC1OC (stereo not given)	12.5 (≈ 43.2 µM)
CC1=NN(/C(C)=N\OC(=O)c2ccc(C(F)(F)F)cc2)C(c2ccccc2OCc2ccc(F)cc2)C1 (stereo not given)	50 (≈ 97.4 µM)
NC[C@H]1O[C@H](O[C@H]2[C@H](O)[C@@H](O[C@H]3O[C@H](CO)[C@@H](O)[C@H](N)[C@H]3O)[C@H](N)C[C@@H]2N)[C@H](O)[C@@H](O)[C@@H]1O [KANAMYCIN]	3.12 (≈ 6.45 µM)
COC1CC(c2ccccc2)=NN1/C(C)=N\OC(=O)c1ccccc1[N+](=O)[O-] (stereo not given)	12.5 (≈ 32.7 µM)
C/C(=N/OC(=O)c1ccc(F)cc1)N1N=C(c2ccc(Cl)cc2Cl)CC1c1ccc(C(F)(F)F)cc1 (stereo not given)	25 (≈ 46.4 µM)
COC1CC(c2ccccc2)=NN1/C(C)=N\OC(=O)c1ccccc1C (stereo not given)	25 (≈ 71.1 µM)
CC1=NN(/C(C)=N\OC(=O)c2ccccc2Cl)C(c2ccc(OCc3ccc(F)cc3)cc2)C1 (stereo not given)	50 (≈ 104 µM)
CCCC(=O)O/N=C(/C)N1N=C(C)CC1c1ccccc1OCc1ccc(F)cc1 (stereo not given)	50 (≈ 122 µM)

test system: Staphylococcus aureus; assay: Antibacterial activity against Staphylococcus aureus ATCC 6538; format: functional; settings: not given

Compound	MIC [µg/mL]
CCC(=O)O/N=C(/C)N1N=C(c2ccc(Cl)cc2Cl)CC1c1ccc(C(F)(F)F)cc1 (stereo not given)	50 (≈ 106 µM)
COC1CC(c2ccccc2)=NN1/C(C)=N\OC(=O)c1ccc(F)cc1 (stereo not given)	6.25 (≈ 17.6 µM)
C=CC(=O)O/N=C(/C)N1N=C(C)CC1c1ccc(OCc2ccc(F)cc2)cc1 (stereo not given)	50 (≈ 126 µM)
C/C(=N/OC(=O)c1ccc(Cl)cc1)N1N=C(c2ccc(Cl)cc2Cl)CC1c1ccccc1F (stereo not given)	50 (≈ 99.1 µM)
CCC(=O)O/N=C(/C)N1N=C(c2ccc(Cl)cc2Cl)CC1c1ccccc1F (stereo not given)	50 (≈ 118 µM)
CC1=NN(/C(C)=N\OC(=O)c2ccc(F)cc2)C(c2ccccc2OCc2ccc(F)cc2)C1 (stereo not given)	> 50
C=CC(=O)O/N=C(/C)N1N=C(c2ccc(Cl)cc2Cl)CC1c1ccc(C(F)(F)F)cc1 (stereo not given)	12.5 (≈ 26.6 µM)
C/C(=N/OC(=O)/C=C/c1ccccc1)N1N=C(c2ccc(Cl)cc2Cl)CC1c1ccccc1F (stereo not given)	50 (≈ 101 µM)
CC1=NN(/C(C)=N\OC(=O)c2ccc(F)cc2)C(c2ccc(OCc3ccc(F)cc3)cc2)C1 (stereo not given)	50 (≈ 108 µM)
CCC(=O)O/N=C(/C)N1N=C(c2ccccc2)CC1OC (stereo not given)	25 (≈ 86.4 µM)
CC1=NN(/C(C)=N\OC(=O)c2ccc(C(F)(F)F)cc2)C(c2ccccc2OCc2ccc(F)cc2)C1 (stereo not given)	50 (≈ 97.4 µM)
NC[C@H]1O[C@H](O[C@H]2[C@H](O)[C@@H](O[C@H]3O[C@H](CO)[C@@H](O)[C@H](N)[C@H]3O)[C@H](N)C[C@@H]2N)[C@H](O)[C@@H](O)[C@@H]1O [KANAMYCIN]	3.12 (≈ 6.45 µM)
COC1CC(c2ccccc2)=NN1/C(C)=N\OC(=O)c1ccccc1[N+](=O)[O-] (stereo not given)	12.5 (≈ 32.7 µM)
C/C(=N/OC(=O)c1ccc(F)cc1)N1N=C(c2ccc(Cl)cc2Cl)CC1c1ccc(C(F)(F)F)cc1 (stereo not given)	50 (≈ 92.9 µM)
COC1CC(c2ccccc2)=NN1/C(C)=N\OC(=O)c1ccccc1C (stereo not given)	12.5 (≈ 35.6 µM)
CC1=NN(/C(C)=N\OC(=O)c2ccccc2Cl)C(c2ccc(OCc3ccc(F)cc3)cc2)C1 (stereo not given)	12.5 (≈ 26 µM)
CCCC(=O)O/N=C(/C)N1N=C(C)CC1c1ccccc1OCc1ccc(F)cc1 (stereo not given)	50 (≈ 122 µM)
